The source of these data is ChEMBL document CHEMBL1124400, “Synthesis and evaluation of antileukemic activity of 5-thienyl- or 5-(2-furyl)-2,3-dihydro-6,7-bis(hydroxymethyl)-1H-pyrrolizine bis(alkylcarbamates) and derivatives” (J Med Chem, 1989).

Broadly, the LD50 is the dose expected to kill half of the subjects tested. A lower LD50 goes with greater toxicity.

Structures are written as SMILES. Where “and” joins values, the source holds several entries; their conditions need not be identical. Identical values can stand only once.

Data set [1] relates to Mus musculus. The experiment in a line: MST of mitomycin 2 mg/kg treated group x 100/MST of untreated control group at a dose of 100 mg/kg in L1210 leukemic mice. It is filed as functional. In outline:
(§1)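 Reference group of 8 B6D2F1 mice bearing ip-grafted 10⁵ L1210 cells (day 0), given mitomycin 2 mg/kg in distilled water ip on days 1, 5 and 9. Controls were 12 mice given vehicle only. Mortality was followed daily with autopsy. Ref I = mitomycin-group MST × 100/control MST, run alongside each test experiment.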

Data set [2] has as its system Mus musculus. In words: MST of mitomycin 2 mg/kg treated group x 100/MST of untreated control group at a dose of 20 mg/kg in L1210 leukemic mice. It is filed as functional. The method, boiled down: as §1
For data set [3], the system named is Mus musculus. The experiment in a line: MST of mitomycin 2 mg/kg treated group x 100/MST of untreated control group at a dose of 50 mg/kg in L1210 leukemic mice. The format is functional. In outline:
as §1

Data set [4] concerns Mus musculus. In words: Median survival time of treated group / untreated group, when 20 mg/kg compound is administered intraperitoneally in L1210 leukemic mice. It is filed as functional. The conditions noted are these: route intraperitoneal. In outline: (§2)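 Male 3-month-old B6D2F1 mice, 10⁵ L1210 cells ip on day 0. Compound was given ip on days 1, 5 and 9 in aqueous 20% Tween 80 (0.1–0.2 mL per 20 g), 8 mice per group. Twelve vehicle controls. Daily mortality with autopsy to assign leukemic versus toxic death. I = treated MST × 100/control MST. Wilcoxon test, p < 0.05; active if I > 125 and p < 0.05.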

Data set [5] relates to Mus musculus. The experiment in a line: Median survival time of treated group / untreated group, when 50 mg/kg compound is administered intraperitoneally in L1210 leukemic mice. The format is functional. The following applies: route intraperitoneal. The method, boiled down:
as §2

Data set [6] relates to Mus musculus. In words: Median survival time of treated group / untreated group, when 100 mg/kg compound is administered intraperitoneally in L1210 leukemic mice. The conditions noted are these: route intraperitoneal. The format is functional. The method, boiled down:
as §2

Data set [7] can be described thus: Lethal dose in L1210 leukemic mice, by administering compound intraperitoneally. The format is toxicity, organism-based. The conditions noted are these: mouse, in vivo, ip. In outline:
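Male B6D2F1 mice (3 months old) received 10⁵ L1210 leukemia cells ip on day 0. One day later they were given compound ip. Mortality was recorded daily for 9 days and the acute LD50 expressed in mg/kg.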

The nature of data set [8]: Ratio, I x 100/ref I at a dose of 100 mg/kg in L1210 leukemic mice. The format is functional. The method, boiled down: (§3)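 Male B6D2F1 mice, 3 months old, received 10^5 L1210 cells ip on day 0. Dosing was ip on days 1, 5 and 9 in 20% aqueous Tween 80, 0.1–0.2 mL per 20 g, with 8 mice per group. There were 12 vehicle controls and 8 mice given mitomycin 2 mg/kg ip in water. Daily mortality was recorded, with autopsies. Ratio = treated-group MST ×100/reference-group MST; Wilcoxon, p<0.05.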

A short description of data set [9]: Ratio, I x 100/ref I at a dose of 20 mg/kg in L1210 leukemic mice. It is filed as functional. In outline: as §3
The nature of data set [10]: Ratio, I x 100/ref I at a dose of 50 mg/kg in L1210 leukemic mice. It is filed as functional. The method, boiled down: as §3
Data set [11] has as its system Mus musculus. The experiment in a line: MST of mitomycin 2 mg/kg treated group x 100/MST of untreated control group at a dose of 16 mg/kg in L1210 leukemic mice. It is filed as functional. The method, boiled down:
as §1

The subject of data set [12] is Mus musculus. In words: Median survival time of treated group / untreated group, when 16 mg/kg compound is administered intraperitoneally in L1210 leukemic mice. The format is functional. The following applies: route intraperitoneal. The method, boiled down: as §2
Data set [13] has as its system Mus musculus. The experiment in a line: Median survival time of treated group / untreated group, when 40 mg/kg compound is administered intraperitoneally in L1210 leukemic mice. The following applies: route intraperitoneal. It is filed as functional. The method, boiled down: as §2
Data set [14] deals with Mus musculus. In words: Median survival time of treated group / untreated group, when 75 mg/kg compound is administered intraperitoneally in L1210 leukemic mice. It is filed as functional. The conditions noted are these: route intraperitoneal. The method, boiled down:
as §2

The test system of data set [15] is Mus musculus. In words: MST of mitomycin 2 mg/kg treated group x 100/MST of untreated control group at a dose of 75 mg/kg in L1210 leukemic mice. It is filed as functional. In outline:
as §1

A short description of data set [16]: Ratio of acute lethal dose to the efficient dose at 100 mg/kg dose. It is filed as functional. In outline:
(§4)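 Ratio of acute LD50 to efficient dose. LD50 came from single ip dosing one day after ip grafting of 10⁵ L1210 cells in B6D2F1 mice, with 9-day mortality. The efficient dose came from ip treatment on days 1, 5 and 9 in the median-survival test.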

Data set [17] in a line: Ratio of acute lethal dose to the efficient dose at 85 mg/kg dose. It is filed as functional. In outline:
as §4

Data set [18] in a line: Ratio, I x 100/ref I at a dose of 16 mg/kg in L1210 leukemic mice. It is filed as functional. In outline: as §3
A short description of data set [19]: Ratio, I x 100/ref I at a dose of 40 mg/kg in L1210 leukemic mice. The format is functional. The method, boiled down:
as §3

Data set [20] concerns Mus musculus. The experiment in a line: MST of mitomycin 2 mg/kg treated group x 100/MST of untreated control group at a dose of 40 mg/kg in L1210 leukemic mice. It is filed as functional. The method, boiled down: as §1
A short description of data set [21]: Ratio, I x 100/ref I at a dose of 75 mg/kg in L1210 leukemic mice.
For data set [22], the system named is Mus musculus. The experiment in a line: Median survival time of treated group / untreated group, when 100 mg/kg compound is administered intraperitoneally in L1210 leukemic mice. The following applies: route intraperitoneal.
Data set [23] concerns Mus musculus. In words: MST of mitomycin 2 mg/kg treated group x 100/MST of untreated control group at a dose of 4 mg/kg in L1210 leukemic mice. It is filed as functional. In outline: as §1
For data set [24], the system named is Mus musculus. The experiment in a line: MST of mitomycin 2 mg/kg treated group x 100/MST of untreated control group at a dose of 10 mg/kg in L1210 leukemic mice. It is filed as functional. In outline:
as §1

Data set [25] concerns Mus musculus. In words: MST of mitomycin 2 mg/kg treated group x 100/MST of untreated control group at a dose of 15 mg/kg in L1210 leukemic mice. It is filed as functional. The method, boiled down:
as §1

The test system of data set [26] is Mus musculus. The experiment in a line: Median survival time of treated group / untreated group, when 10 mg/kg compound is administered intraperitoneally in L1210 leukemic mice. It is filed as functional. The conditions noted are these: route intraperitoneal. In outline: as §2
The test system of data set [27] is Mus musculus. The experiment in a line: Median survival time of treated group / untreated group, when 15 mg/kg compound is administered intraperitoneally in L1210 leukemic mice. The format is functional. The conditions noted are these: route intraperitoneal. In outline:
as §2

Data set [28] deals with Mus musculus. The experiment in a line: Median survival time of treated group / untreated group, when 4 mg/kg compound is administered intraperitoneally in L1210 leukemic mice. The format is functional. The conditions noted are these: route intraperitoneal. In outline:
as §2

Data set [29] can be described thus: Ratio, I x 100/ref I at a dose of 10 mg/kg in L1210 leukemic mice. The format is functional. The method, boiled down:
as §3

Data set [30] can be described thus: Ratio, I x 100/ref I at a dose of 15 mg/kg in L1210 leukemic mice. It is filed as functional. In outline:
as §3

A short description of data set [31]: Ratio, I x 100/ref I at a dose of 4 mg/kg in L1210 leukemic mice. The format is functional. In outline: as §3
For data set [32], the system named is Mus musculus. The experiment in a line: Median survival time of treated group / untreated group, when 8 mg/kg compound is administered intraperitoneally in L1210 leukemic mice. It is filed as functional. The conditions noted are these: route intraperitoneal. The method, boiled down:
as §2

In data set [33] the test system is Mus musculus. In words: MST of mitomycin 2 mg/kg treated group x 100/MST of untreated control group at a dose of 8 mg/kg in L1210 leukemic mice. The format is functional. The method, boiled down: as §1
Data set [34] can be described thus: Ratio of acute lethal dose to the efficient dose at 20 mg/kg. The format is functional. In outline:
as §4

Data set [35] in a line: Ratio, I x 100/ref I at a dose of 8 mg/kg in L1210 leukemic mice. The format is functional. In outline:
as §3

On to `CNC(=O)OCc1c(COC(=O)NC)c(-c2ccco2)n2c1CCC2`, for which the Ref I oncostatic index was found to be 125 in the data set with Mus musculus [1], 117 in the data set on Mus musculus [2] and 117 in the data set on Mus musculus [3]. The Oncostatic index in the data set on Mus musculus [4] amounted to 100; with Mus musculus [5] it was 108; in the data set with Mus musculus [6] it was 100. The molecule also displayed an LD50 in data set [7] above 150 mg/kg. Moreover, the Ratio is 80 in data set [8], 86 in data set [9] and 92 in data set [10].

On to `CNC(=O)OCc1c(COC(=O)NC)c(-c2ccsc2)n2c1CCC2`, for which the Ref I oncostatic index in the data set with Mus musculus [1] is 140; with Mus musculus [11] it was 125; with Mus musculus [15], 140 and 126; in the data set on Mus musculus [20], 125. Further, the Oncostatic index in the data set with Mus musculus [12] is 100; in the data set on Mus musculus [13] it was 100; with Mus musculus [14], 120; with Mus musculus [22], 120. This molecule had a median lethal dose (LD50) in data set [7] above 150 mg/kg. For the same molecule, the Ratio came out at 1.2 in data set [16]; 1.4 in [17]; 86 in data set [8]; 80 in data set [18]; 80 in data set [19]; 86 in [21].

Regarding `CC(C)NC(=O)OCc1c(COC(=O)NC(C)C)c(-c2cccs2)n2c1CCC2`, the “Ref I oncostatic index” value with Mus musculus [23] is given as 164; in the data set on Mus musculus [24] it was 163; in the data set with Mus musculus [25], 139. Besides, the Oncostatic index was 129 in the data set with Mus musculus [26], 125 in the data set on Mus musculus [27] and 108 with Mus musculus [28]. In addition, in [7], the LD50 stood at 35 mg/kg. For the same molecule, the figures for the Ratio in data set [29], in data set [30] and in data set [31] were 79, 90 and 66, respectively.

As to `CNC(=O)OCc1c(COC(=O)NC)c(-c2cccs2)n2c1CSC2`, the “Ref I oncostatic index” value is given as 121 in the data set with Mus musculus [2] and 117 in the data set with Mus musculus [33]. The results for the Oncostatic index in the data set on Mus musculus [4] and in the data set with Mus musculus [32] were 125 and 100, respectively. For the same molecule, the LD50 in [7] was 50 mg/kg. The Ratio was 2.5 in data set [34], 103 in data set [9] and 86 in [35].
